Assay outcomes as filed in PubChem BioAssay.
Compounds with a hit are over-represented: about 3.5% of the library has one in this group of screens.
RGS4 block: RGS4 inhibitors, primary screen, cell-based, HEK293 M3R inducible RGS4, calcium flux | 310,000 tested, 0.45% active | AID 463165, 2010 | Fluo-4 calcium flux; hits give high values; triggered by carbachol at its EC20 | B-score at 10 µM | Regulator of G-protein signaling 4 (Homo sapiens), P49798;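 active = B-score, a plate-corrected calcium signal, over three deviations above library mean, with baseline fluorescence within five deviations of library mean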;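 also: RGS4 expression induced by doxycycline in cells with stable M3 receptor; B-score is computed from the integrated fluorescence ratio over baseline after carbachol; higher B-score means a larger calcium signal and so more RGS4 inhibition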
Target sequence (P49798 whole entry, looked up): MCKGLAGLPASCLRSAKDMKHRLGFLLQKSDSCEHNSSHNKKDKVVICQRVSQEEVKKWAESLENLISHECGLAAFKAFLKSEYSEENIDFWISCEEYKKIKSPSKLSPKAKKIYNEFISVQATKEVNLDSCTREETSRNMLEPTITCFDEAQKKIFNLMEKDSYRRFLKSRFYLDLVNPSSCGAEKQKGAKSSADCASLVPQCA
RGS4 act: RGS4 potentiators or activators, primary screen, cell-based, HEK293 M3R inducible RGS4, calcium flux; B-score at 10 µM; carbachol calcium flux Fluo4; hits give low values; 310,000 tested, 0.92% active;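 active = B-score of the integrated calcium signal more than 4 SD below the library mean, with starting fluorescence not abnormally high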;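 also: negative B-score means reduced calcium response which marks RGS4 activation or potentiation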
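System: HEK293 FlpIn-TREx cells, stable M3R, doxycycline-inducible RGS4. Timing: overnight RGS4 induction, 30 min dye load 37 °C, 20 min compound RT. Also added: carbachol, ECmax concentration. Measured by: Fluo4 fluorescence kinetic imaging of calcium. Evaluation: integrated calcium ratio converted to B score.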
MrgX1 ag: agonists of human MrgX1 receptor, primary screen, HEK293 cells, Fluo-4 calcium flux; Mas-related G-protein coupled receptor member X1 (Homo sapiens), Q96LB2; 310,000 tested, 0.44% active; AID 588627, 2011; Fluo-4 calcium fluorescence, agonist mode; hits give high values; B-score at 10 µM;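 active = calcium response B-score plate-corrected fluorescence ratio at least 3 library SD, with starting fluorescence B-score inside 5 SD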
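Material: HEK293 cells stably expressing human MrgX1 receptor | Quantity: 15,000 cells per well | Times: Cells plated overnight, dye loaded 0.5 h 37 °C, 0.5 h room temperature | Measured by: Kinetic Fluo-4 NW fluorescence of intracellular calcium | Control set: Positive and negative controls per plate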
MrgX1 allo act: positive allosteric modulators of MrgX1, primary screen, HEK293 cells, Fluo-4 calcium flux; AID 588675, 2011; 310,000 tested, 0.63% active; Mas-related G-protein coupled receptor member X1 (Homo sapiens), Q96LB2; B-score at 10 µM; FDSS; hits give high values;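 active = plate-corrected calcium response at least 3 library SD above typical, normal starting fluorescence, not activating the receptor alone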;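 also: compound read alongside a low EC10 to EC30 dose of BAM8-22 agonist; peak minus trough fluorescence over baseline measured at the second addition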
MrgX1 antag: antagonists of human MrgX1 receptor, primary screen, HEK293 cells, Fluo-4 calcium flux. 310,000 tested, 1.3% active. Mas-related G-protein coupled receptor member X1 (Homo sapiens), Q96LB2. B-score at 10 µM. BAM8-22 antagonism; hits give low values. AID 588676, 2011;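 active = calcium-response B-score plate-corrected more than 3 library SD below zero, starting fluorescence within 5 deviations, no agonist response on first addition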;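 also: peak minus trough fluorescence over baseline after final BAM8-22 challenge near maximal dose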
RGS4 act valid: reduced carbachol calcium response, RGS4-induced M3R cells, confirmation, RGS4 activator project, cell-based, HEK293 M3R/RGS4 inducible, calcium flux, duplicate; inhibition, % at 10 µM; 1,100 tested, 89% active; carbachol calcium flux Fluo4; shares compounds with RGS4 act;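 active = inhibition above 3 SD of the buffer control wells, cut at about 41% in these data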;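 also: signal is the integrated peak-minus-minimum Fluo4 fluorescence over baseline ratio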
M3R Ca counter: activity in cells without induced RGS4 expression | shares compounds with RGS4 act | AID 602283 | HEK293 M3R non-induced RGS4, Fluo4 calcium flux; after carbachol challenge at its EC90 | inhibition, % at 10 µM | 1,100 tested, 82% active;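 active = inhibition exceeding 3 SD of buffer-only control wells, cut at about 26% in these data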;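 also: percent drop in integrated peak-minus-baseline over baseline Fluo4 ratio after carbachol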
* = called active by the depositor; i = inactive; x = no result given.

SMILES	RGS4 block	RGS4 act	MrgX1 ag	MrgX1 allo act	MrgX1 antag	RGS4 act valid	M3R Ca counter
Cn1ccnc1C1CCCCN1Cc1nc(Cc2cccc(C(F)(F)F)c2)no1 (configuration not stated)	i	-10*	i	i	i	78*	40*
O=C(CCNC(=O)C1CCN(S(=O)(=O)c2ccccc2)CC1)Nc1ccccc1	i	i	i	i	i	x	x
Cc1cccc(N(CC(=O)NC2CCCCC2)C(=O)c2csnn2)c1	i	i	i	i	i	x	x
Cc1[nH]c2ccccc2c1/C=C/c1nc2ccccc2c(=O)n1CCO	i	i	i	i	i	x	x
CCCCCCCCCn1c2c(c(=N)c3c1CCC3)CCCC2	i	-11*	x	x	x	92*	95*
CN(C)C(CNC(=O)c1ccc(C2SCCS2)cc1)c1ccccc1 (configuration not stated)	i	-10*	i	i	i	94*	80*
N#Cc1ccsc1NC(=O)CCN1CCN(C(c2ccccc2)c2ccccc2)CC1	i	-9.1*	i	i	i	74*	84*
CCCCOc1ccc(CSc2nnc(C)n2N)cc1[N+](=O)[O-]	i	i	i	i	i	x	x
O=C(CCC1CCCN(C2C3CC4CC(C3)CC2C4)C1)NCc1ccc(F)c(F)c1 (configuration not stated)	i	-7.7*	i	i	i	81*	45*
Cc1ccc(S(=O)(=O)/N=C(/Sc2ccccc2C(=O)O)c2ccccc2)cc1	i	i	i	i	i	x	x
COc1ccc(-c2csc3ncnc(N4CCN(Cc5ccccc5)CC4)c23)cc1	i	-7.7*	i	i	i	0	0
CCOC(=O)C1CCCN(C(=O)c2cc(-c3ccc(C)cc3)nc3ccccc23)C1 (configuration not stated)	i	-9.1*	i	i	i	48*	0
CCCCn1c(N)c(N(CCOC)C(=O)CSCc2cccc(C)c2)c(=O)[nH]c1=O	i	i	i	i	i	x	x
CCC(=O)OC1(C)C(=O)C=C2C=C(CCCCNC(=O)OC(C)(C)C)OC=C2C1=O (configuration not stated)	i	i	i	i	i	x	x
O=C1CSC(c2cccc([N+](=O)[O-])c2)N1c1ccc(O)cc1 (configuration not stated)	i	i	i	i	i	x	x
N#Cc1ccccc1OCCCN1CCC(Cc2ccccc2)CC1	i	-8.7*	i	i	i	82*	39*
O=S(=O)(c1ccc(N2CCC(c3ccc(Cl)cc3)=N2)cc1)N(CCO)CCO	i	i	i	i	i	x	x
CNC(=O)C1CC(=O)N(Cc2ccc3c(c2)OCO3)C(=Nc2ccc(OC)cc2)S1 (configuration not stated)	i	-11*	i	i	i	0	0
COc1cccc(CNC(=O)CCC2CCCN(c3cc(C)nc(N(C)C)n3)C2)c1 (configuration not stated)	i	-11*	i	i	i	90*	72*
CCc1nc(SCC(=O)c2ccccc2)c2c(=O)n(C)c(=O)n(C)c2n1	i	i	i	i	i	x	x
Cc1csc(NC(=O)c2c(O)c3c(n(CC(C)C)c2=O)CCCC3)n1	i	-8.9*	i	i	i	57*	0
c1ccc2c(-c3nc(C4CCCCC4)no3)cc(-c3ccncc3)nc2c1	i	-9.4*	i	i	i	93*	85*
COc1ccc(CNC(=O)CN(Cc2ccccc2)C(=O)CCC(=O)Nc2ccccn2)cc1	i	i	i	i	i	x	x
CC1CCN(CCCOc2ccc(OCc3ccccc3)cc2)CC1	i	-10*	i	i	i	92*	78*
